A1 inh: caspase 3/7 activation in MEF A1-2A-BIM cells, primary screen, A1 inhibitor project, cell-based, luminescence, HTS. caspase activation, % (no concentration beside the values). 330,000 tested, 0.066% active. Caspase-Glo 3/7 luminescence, 3 h; percent of clofoctol response, vehicle zero;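 active means over half of replicate activation scores above 10%, or exactly half above 10 with the replicate mean above 10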
NLRP3 yeast inh: NALP3 inflammasome inhibitors in reconstituted yeast, primary screen, luminescence, uHTS. Yeast reconstituted NLRP3/ASC/caspase-1, beta-gal luminescence, 24 h. inhibition, % at 10 µM. 330,000 tested, 0.39% active. AID 2825, 2010;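 active means inhibition of 50% or more; inactive means inhibition below 50%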
NALP1 inh: NALP1 inflammasome inhibitors in reconstituted yeast, colorimetric, S. cerevisiae, triplicate retest | 280,000 tested, 0.61% active | S. cerevisiae NALP1/ASC/caspase-1 growth, X-gal OD620, 72 h | inhibition, % at 10 µM | AID 2071, 2009; in the data active means inhibition mostly above about 24%, no sharp cut-off; inactive means mostly below about 32%
MC4R ag barr: MC4R agonists recruiting beta-arrestin, primary screen, cell-based, luminescence, agonist arm of biased-ligand search. Melanocortin receptor 4 (Homo sapiens), P32245. U2OS MC4R beta-arrestin complementation; percent of melanotan II response, DMSO zero. activation, % at 8.9 µM. 360,000 tested, 0.98% active;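 active means activation above a per-plate cutoff, the mean activation of sample wells on that plate plus 3 SD, cut at about 8% in these data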
Target sequence (P32245 whole entry, looked up): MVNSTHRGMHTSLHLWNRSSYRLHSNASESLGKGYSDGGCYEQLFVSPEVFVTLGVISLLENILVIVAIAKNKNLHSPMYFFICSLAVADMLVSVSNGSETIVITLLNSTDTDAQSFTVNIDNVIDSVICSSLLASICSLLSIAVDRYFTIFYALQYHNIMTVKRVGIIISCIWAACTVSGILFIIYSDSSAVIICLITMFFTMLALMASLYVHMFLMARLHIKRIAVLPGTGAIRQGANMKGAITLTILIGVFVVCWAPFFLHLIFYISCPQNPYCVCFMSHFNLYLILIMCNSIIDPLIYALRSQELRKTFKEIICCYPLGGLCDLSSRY
MC4R antag cAMP: MC4R antagonists of cAMP signaling, primary screen, cell-based, TR-FRET, antagonist arm of biased-ligand search; 360,000 tested, 0.48% active; MC4R-expressing cells, MTII-stimulated cAMP, LANCE TR-FRET; Melanocortin receptor 4 (Homo sapiens), P32245; inhibition, % at 6.5 µM;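 active means inhibition above its plate's cutoff, the mean of tested wells on that plate plus 3 SD, cut at about 29% in these data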
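Assay system: U2OS-MC4R stable cell line; Also added: Melanotan II; Technique: Eu-cAMP/anti-cAMP TR-FRET, emission 671 nm; Times: 30-min compound, 1-h challenge, 1-h detection, room temperature.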
TbMetRS inhib: T. brucei MetRS inhibitors, primary screen, biochemical, luminescence; purified T. brucei MetRS, ATP depletion, Kinase-Glo luminescence; 360,000 tested, 0.4% active; inhibition, % at 11.9 µM;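 active means inhibition above a per-plate cutoff of the control wells' mean inhibition plus 3 SD, cut at about 5.5% in these data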
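Material – parasite MetRS enzyme · Medium – HEPES-MgCl2-KCl buffer plus DTT, spermine, BSA, pyrophosphatase · Reagent – ATP, methionine and E. coli bulk tRNA substrates · Times – 15 min enzyme-compound preincubation, 2 h reaction, 10 min detection, 25 °C · Measured by – luminescence of leftover ATP · Evaluation – percent inhibition relative to median high and low control wells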
MC4R barr conf: MC4R beta-arrestin agonists, retest, confirmation, cell-based, luminescence, U2OS. shares compounds with MC4R ag barr. U2OS MC4R beta-arrestin recruitment; scaled DMSO 0%, Melanotan II 100%. activation, % at 8.9 µM. 2,400 tested, 31% active;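 active means mean activation across replicates above the hit cutoff set in the earlier primary screen, cut at about 8% in these data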
MOR-DOR barr ag: agonists of MOR-DOR heterodimerization, counter-screen for MC4R biased agonist project, cell-based, luminescence; U2OS PathHunter beta-arrestin, beta-gal luminescence; percent of deltorphin B response, DMSO zero; AID 602194, 2012; shares compounds with MC4R ag barr; 2,400 tested, 5.8% active; activation, % at 9.2 µM;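 active means mean activation across replicates exceeds the hit threshold derived in the earlier primary screen, cut at about 18% in these data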
Of the large screens only hits and unclear results are named; the others gave an inactive call (follow-up assays come after a bar, where shown). Compounds with a hit are over-represented: about 2.5% of the library has one in this group of screens.

CC1(C(=O)Nc2ccc(S(=O)(=O)Nc3ncccn3)cc2)CCCC1	none (no result: NALP1 inh)
CCOc1ccc(C(=O)Nc2cccc([N+](=O)[O-])c2)cc1Br	MC4R ag barr 15 | MC4R barr conf inactive | MOR-DOR barr ag inactive
Cc1ccccc1-c1nc(-c2ccc(Br)o2)no1	none
Cn1c(CNC(=O)c2ccc(Cl)c(Cl)c2)nnc1SCC(=O)Nc1sc2c(c1C#N)CCCC2	MC4R ag barr 10.8 | MC4R barr conf 11.1 | MOR-DOR barr ag inactive
Cc1ccc(N2CN(S(=O)(=O)c3cccc([N+](=O)[O-])c3)c3nc4ccccc4nc32)cc1	none
O=C(Nc1ccc2c(c1)Cc1ccccc1-2)c1ccc(Br)o1	MC4R ag barr 10 | MC4R barr conf inactive | MOR-DOR barr ag inactive
CCc1nnc(NC(=O)CSc2ncnc3scc(-c4ccc(C)cc4)c23)s1	MC4R ag barr 11.4 | MC4R barr conf 13.6 | MOR-DOR barr ag inactive
CCCn1c(CCNc2nc(-c3ccc(Cl)c([N+](=O)[O-])c3)cs2)nc2cc(Cl)c(Cl)cc21	none
O=C1COc2ccc(S(=O)(=O)N3CCN(c4cccc(C(F)(F)F)c4)CC3)cc2N1	MC4R ag barr 11 | MC4R barr conf inactive | MOR-DOR barr ag inactive
O=C(Cc1ccccc1)Nc1ccc(-c2nnc(-c3ccco3)o2)cc1	none
CCC1(C)Cc2c(sc3nc(SCC(=O)c4ccccc4)[nH]c(=O)c23)CO1 (stereo not drawn)	MC4R ag barr 11.7 | MC4R barr conf inactive | MOR-DOR barr ag inactive
Cc1sc(NC(=O)CSc2nnc(COc3ccc(Cl)cc3)n2C)c(C#N)c1C	MC4R ag barr 11.3 | MC4R barr conf inactive | MOR-DOR barr ag inactive
COc1ccc(NC(=O)CSc2ccc(-c3cccs3)nn2)c(OC)c1	MC4R ag barr 14.4 | MC4R barr conf inactive | MOR-DOR barr ag inactive
CCOc1ccc(C(=O)Nc2ccc(NC(=O)c3ccco3)c(Cl)c2)cc1Br	MC4R ag barr 36 | MC4R barr conf inactive | MOR-DOR barr ag inactive
CCc1ccc(C2NC(=S)NC3=C2C(=O)N(c2ccccc2OC)C(c2ccc(CC)cc2)N3)cc1 (stereo not drawn)	MC4R ag barr 18 | MC4R barr conf 14 | MOR-DOR barr ag inactive
O=C(NCc1ccccc1Cl)c1ccc2nc([C@@H]3O[C@H](CO)[C@H](O)[C@H](O)[C@H]3O)[nH]c2c1	none (no result: A1 inh, NLRP3 yeast inh, NALP1 inh)
COc1ccc(Cn2c(C)c(C)c(C#N)c2NC(=O)Nc2cccc(Cl)c2)cc1	MC4R ag barr 21 | MC4R barr conf inactive | MOR-DOR barr ag inactive
CCc1nc2c(OCc3ccc(Cl)cc3Cl)cccn2c1N(C)C(=O)c1ccccc1F	none (no result: A1 inh, NLRP3 yeast inh, NALP1 inh)
CCCC(=O)Nc1ccc2c(c1)Cc1ccccc1-2	none
CC1CCN(CCCNC(=O)c2ccc3c(=O)n(Cc4ccc(Cl)cc4)c(=S)[nH]c3c2)CC1	MC4R ag barr 12.5 | MC4R barr conf 9.9 | MOR-DOR barr ag inactive
N/C(=N\OC(=O)c1ccc([N+](=O)[O-])cc1)c1cccnc1	none
CC(=O)Oc1[nH]c(=O)c2cccc3c2c1CCC3	none (no result: A1 inh, NLRP3 yeast inh, NALP1 inh)
O=C(Cc1ccc(Cl)cc1)Nc1ccc(-c2nnc(-c3ccco3)o2)cc1	MC4R ag barr 12.4 | MC4R barr conf 13.1 | MOR-DOR barr ag inactive
Cc1ccc(C)c(C(O)c2ncc(-c3ccc4ccccc4c3)[nH]2)c1 (stereo not drawn)	none (no result: A1 inh, NLRP3 yeast inh, NALP1 inh)
NC(Cc1ccc(Cl)cc1)c1csc(NC(=O)NCCc2ccccc2)n1 (stereo not drawn)	MC4R ag barr 13 (no result: A1 inh, NLRP3 yeast inh, NALP1 inh) | MC4R barr conf 27 | MOR-DOR barr ag 21

High-throughput results (PubChem)
